The source made the active and inactive calls. The calls are words filed in the database; no cut-off is given here.
Tests used:
[1] = tested on: Coxsackievirus B3; assay: Selectivity index, ratio of TC50 for African green monkey Vero cells to IC50 for Coxsackievirus B3; assay type: toxicity, cell-based; details: read-out: Selectivity Index
Procedure, shortened: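 SI is TC50/IC50. TC50 comes from 48 h Vero CPE cytotoxicity and IC50 from Cox B3 (100 TCID50) CPE inhibition in Vero cells, both by Reed–Muench analysis.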

[2] = tested on: Coxsackievirus B3; assay: Antiviral activity against Coxsackievirus B3 infected in African green monkey Vero cells assessed as protection against virus-induced cytopathic effect after 48 hrs by Reed-Muench analysis; assay type: functional, organism-based; parameters: unit not given here
Procedure, shortened: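 Confluent Vero monolayers were infected with 100 TCID50 Cox B3 and allowed 1 h adsorption at 37 °C. Cells were PBS-washed, then kept at 37 °C in maintenance medium with 2% FBS, with or without graded compound concentrations. CPE was scored once virus controls reached 4+, and IC50 was derived by Reed–Muench analysis.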

[3] = tested on: Vero; assay: Cytotoxicity against African green monkey Vero cells after 48 hrs by Reed-Muench analysis; assay type: cell-based; parameters: unit not given here; details: chlorocebus sabaeus
Procedure, shortened: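 Vero cells were seeded and, after 24 h, exposed to graded compound concentrations for 48 h at 37 °C under 5% CO2. Cell damage was scored microscopically as CPE, and TC50 was calculated by Reed–Muench analysis.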

Structure (SMILES) | selectivity ratio [1] | IC50 [2] | TC50 [3] | Activity [2]
C[C@@]12COC(=O)[C@]1(C)[C@@H](O)[C@@]13CC(=O)O[C@@]21CC=C3CO[C@@H]1O[C@H](CO)[C@@H](O)[C@H](O)[C@H]1O | 3.9 | 51.7 | 200 | –
CC(C)(O)c1ccc2c(c1)C(=O)C[C@H]1[C@@](C)(C(=O)O)CCC[C@]21C | 3.9 | – | – | –
CC(C)c1ccc2c(c1)CC[C@H]1[C@@](C)(C(=O)O)CCC[C@]21C | 6.7 | – | – | –
C[C@](O)(CO)c1ccc2c(c1)CC[C@H]1[C@@](C)(C(=O)O)CCC[C@]21C | 6.2 | 22.2 | 138.7 | –
C[C@@]12COC(=O)[C@]1(C)[C@@H](OC(=O)c1ccccc1)[C@]13CC(=O)O[C@@]1(C)CC[C@]23O | – | – | – | inactive
C[C@]1(CO)CCC[C@]2(C)c3ccc([C@@](C)(O)CO)cc3CC[C@@H]12 | – | – | – | inactive
C[C@@H]1CC[C@@]23O[C@@]4(O)C[C@@]12[C@@H](O)C(=O)OC[C@@]3(CO)[C@@]4(C)O | 3 | 66.7 | 200 | –
C[C@H](CO)c1ccc2c(c1)CC[C@H]1[C@@](C)(C(=O)O)CCC[C@]21C | 8 | 17.4 | 138.7 | –
C[C@@H]1CC[C@@]23O[C@@]4(O)C[C@@]12[C@@H](O)C(=O)OC[C@@]3(CO[C@@H]1O[C@H](CO)[C@@H](O)[C@H](O)[C@H]1O)[C@@]4(C)O | – | – | – | inactive
CC1=C(C(=O)O[C@@]23OC[C@]4(C)[C@@]5(O)CC[C@@H](C)[C@@]5(CC(=O)[C@]24C)[C@H]3O)CCC1=O | 3 | 66.7 | 200 | –
C[C@]1(CO)CCC[C@]2(C)c3ccc([C@](C)(O)CO)cc3CC[C@@H]12 | – | – | – | inactive
C[C@@H](CO)c1ccc2c(c1)CC[C@H]1[C@@](C)(C(=O)O)CCC[C@]21C | 5.2 | 12.8 | 66.7 | –
CC(C)(O)c1ccc2c(c1)C(=O)C[C@H]1[C@@](C)(CO)CCC[C@]21C | – | – | – | inactive

From ChEMBL document CHEMBL2429751, “Diterpenoids and sesquiterpenoids from the roots of Illicium majus” (J Nat Prod, 2013)
